From ChEMBL document CHEMBL4017508, “Design, Synthesis, and Biological Evaluation of Novel Type I1/2 p38α MAP Kinase Inhibitors with Excellent Selectivity, High Potency, and Prolonged Target Residence Time by Interfering with the R-Spine” (J Med Chem, 2017)

How the values were obtained:
[1] = Metabolic stability in rat liver microsomes after 180 mins in presence of NADPH by LC-MS analysis; type: ADME, microsome; settings: read-out: Stability
Method in brief: (§1)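 Incubation with rat liver microsomes for 180 min, run in triplicate; mean ± standard deviation reported. Parent decrease and percentage of formed metabolites were followed by LC-MS. Samples were dissolved in MeOH and separated on a C18 core-shell column at 20 °C. The gradient ran from 5 to 100% acetonitrile against water, both with 0.1% formic acid, at 500 μL/min. Detection used ESI+.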

Liver = assay: Drug metabolism in rat liver microsomes assessed as metabolite formation after 180 mins in presence of NADPH by LC-MS analysis; type: ADME, microsome; settings: 3 h; method in brief: as §1

For `O=C(NCC(O)CO)c1ccc2c(c1)C(=O)c1ccc(Nc3cc(NC(=O)c4cccs4)c(F)cc3F)cc1CC2` (configuration not stated), the remaining at 3 h [1] was 76.6%.
Molecule `CNC(=O)c1ccc2c(c1)C(=O)c1ccc(Nc3cccc(C(=O)NC4CC4)c3F)cc1CC2` has a remaining at 3 h [1] of 61.6%.
With `O=C(NCCN1CCOCC1)c1ccc2c(c1)C(=O)c1ccc(Nc3ccc(F)c(NC(=O)c4ccccc4)c3)cc1CC2` [FS-694] the remaining at 3 h [1] was 40.6%.
In the case of `O=C(NCC(O)CO)c1ccc2c(c1)C(=O)c1ccc(Nc3ccc(F)c(NC(=O)C4CC4)c3)cc1CC2` (configuration not stated), the remaining at 3 h [1] is reported as 95.2% and the Drug metabolism (Liver) is reported as “Metabolite_Notdetected”.
For `CNC(=O)c1ccc2c(c1)C(=O)c1ccc(Nc3ccc(F)c(NC(=O)c4ccccc4)c3)cc1CC2`, the remaining at 3 h [1] was 65.6%.
`O=C(NCCN1CCOCC1)c1ccc2c(c1)C(=O)c1ccc(Nc3cc(NC(=O)c4cccs4)c(F)cc3F)cc1CC2` showed a remaining at 3 h [1] of 66.7%.
With `O=C(NCCN1CCOCC1)c1ccc2c(c1)C(=O)c1ccc(Nc3ccc(F)c(NC(=O)c4cccs4)c3)cc1CC2` the remaining at 3 h [1] was 57.1%.
Work on `O=C(NCCN1CCOCC1)c1ccc2c(c1)C(=O)c1ccc(Nc3ccc(F)c(NC(=O)c4ccccc4)c3)cc1OC2` yielded a remaining at 3 h [1] of 14.8%.
For `CNC(=O)c1ccc2c(c1)C(=O)c1ccc(Nc3ccc(F)c(NC(=O)C4CC4)c3)cc1CC2`, the remaining at 3 h [1] was 79.5%.
For `O=C(NCCO)c1ccc2c(c1)C(=O)c1ccc(Nc3cc(NC(=O)c4cccs4)c(F)cc3F)cc1CC2`, the remaining at 3 h [1] was 66.9%.
For `O=C(NCC(O)CO)c1ccc2c(c1)C(=O)c1ccc(Nc3cc(NC(=O)c4cccs4)c(F)cc3F)cc1OC2` (configuration not stated), the remaining at 3 h [1] was 48.7%.
